# Calls of active or inactive are those of the source. No cut-off for these calls is given here.
# Assays:
# [1] = molecular target: T1, Bifunctional epoxide hydrolase 2 (Homo sapiens, UniProt P34913); experiment: Inhibition of human soluble epoxide hydrolase by fluorescence assay
# T1 sequence (P34913 whole entry): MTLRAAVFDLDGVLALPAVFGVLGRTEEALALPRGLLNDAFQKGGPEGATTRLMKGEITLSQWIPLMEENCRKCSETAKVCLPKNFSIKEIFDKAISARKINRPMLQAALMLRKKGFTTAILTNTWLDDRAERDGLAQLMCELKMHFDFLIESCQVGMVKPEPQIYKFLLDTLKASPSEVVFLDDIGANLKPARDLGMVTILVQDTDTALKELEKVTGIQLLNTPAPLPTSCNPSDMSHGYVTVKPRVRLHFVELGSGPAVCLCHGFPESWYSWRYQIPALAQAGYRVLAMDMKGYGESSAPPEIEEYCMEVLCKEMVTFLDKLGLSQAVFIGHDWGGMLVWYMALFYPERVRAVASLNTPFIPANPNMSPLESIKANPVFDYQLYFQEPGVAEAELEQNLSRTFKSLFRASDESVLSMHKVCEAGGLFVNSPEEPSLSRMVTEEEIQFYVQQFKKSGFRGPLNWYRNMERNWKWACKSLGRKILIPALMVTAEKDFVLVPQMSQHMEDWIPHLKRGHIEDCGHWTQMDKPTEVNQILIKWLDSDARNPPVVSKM
# In short: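 Recombinant human sEH was used, with inhibition measured by a kinetic fluorescent assay and reported as IC50.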
# [2] = Tmax in dog at 0.3 mg/kg, po; assay type: ADME, organism-based, Canis lupus familiaris; set-up: dose 0.3 mg/kg, route oral; conditions: in vivo
# In short: (§1)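 Dogs were dosed by oral gavage at 0.3 mg/kg in tri-olein-rich oil. Blood concentration–time profiles were followed, and pharmacokinetic parameters were derived from those profiles.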
# [3] = Cmax in dog at 0.3 mg/kg, po; assay type: ADME, organism-based, Canis lupus familiaris; set-up: dose 0.3 mg/kg, route oral; conditions: in vivo; in short: as §1
# [4] = Half life in dog at 0.3 mg/kg, po; assay type: ADME, organism-based, Canis lupus familiaris; set-up: dose 0.3 mg/kg, route oral; conditions: in vivo; in short: as §1
# [5] = AUC (0 to 24 hrs) in dog at 0.3 mg/kg, po; assay type: ADME, organism-based, Canis lupus familiaris; set-up: time < 24 hr, dose 0.3 mg/kg, route oral; conditions: plasma; in short: as §1
# [6] = AUC (0 to infinity) in dog at 0.3 mg/kg, po; assay type: ADME, organism-based, Canis lupus familiaris; set-up: time infinity, dose 0.3 mg/kg, route oral; conditions: plasma; in short: as §1
# [7] = Metabolic stability in human liver S9 fraction in absence of NADPH assessed as residual parent compound remaining; assay type: ADME, subcellular
# In short: (§2)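 Compounds were incubated with human liver S9 fraction, with or without NADPH. Residual parent compound is given as a percentage remaining.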
# [8] = Metabolic stability in human liver S9 fraction in presence of NADPH assessed as residual parent compound remaining; assay type: ADME, subcellular; in short: as §2
# [9] = Chemical stability assessed as compound remaining after 7 hrs in 40 mM NaOH at 22 degC; assay type: physicochemical; conditions: read-out: Activity
# [10] = Octanol-water distribution coefficient, log P of the compound; assay type: physicochemical
# In short: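 Partitioning was between buffer-saturated 1-octanol and 0.1 M sodium phosphate buffer, pH 7.4. Compound concentration was measured in each phase, and logP = log10([octanol]/[buffer]).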
# [11] = molecular target: Prostaglandin G/H synthase 1 (Homo sapiens) (UniProt P23219); experiment: Inhibition of COX1 at 10 uM by fluorescence assay
# [12] = molecular target: T2, Prostaglandin G/H synthase 2 (Homo sapiens) (UniProt P35354); experiment: Inhibition of COX2 at 10 uM by fluorescence assay
# T2 sequence (whole entry): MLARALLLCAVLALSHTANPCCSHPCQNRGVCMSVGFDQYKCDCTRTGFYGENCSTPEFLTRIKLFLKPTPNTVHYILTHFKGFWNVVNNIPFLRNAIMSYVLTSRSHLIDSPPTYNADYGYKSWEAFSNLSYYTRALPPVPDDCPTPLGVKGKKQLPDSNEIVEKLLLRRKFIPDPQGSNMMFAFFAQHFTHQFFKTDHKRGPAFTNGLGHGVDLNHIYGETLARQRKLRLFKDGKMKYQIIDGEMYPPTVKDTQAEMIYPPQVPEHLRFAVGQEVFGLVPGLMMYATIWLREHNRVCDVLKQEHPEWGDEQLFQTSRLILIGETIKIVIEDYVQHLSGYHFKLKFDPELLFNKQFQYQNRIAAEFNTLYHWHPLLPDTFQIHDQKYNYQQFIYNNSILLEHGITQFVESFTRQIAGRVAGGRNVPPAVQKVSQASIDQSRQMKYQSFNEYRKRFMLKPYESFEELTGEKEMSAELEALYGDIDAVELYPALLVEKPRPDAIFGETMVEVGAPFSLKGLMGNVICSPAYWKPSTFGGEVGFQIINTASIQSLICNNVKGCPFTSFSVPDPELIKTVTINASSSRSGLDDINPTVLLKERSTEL
# [13] = Solubility in 0.1 M sodium phosphate buffer at pH 7.4
# [14] = Chemical stability in 40 mM NaOH at 22 degC; assay type: physicochemical
# [15] = Chemical stability assessed as compound hydrolysis after 15 mins in 40 mM NaOH at 22 degC; assay type: physicochemical; conditions: 0.25 h
# Chain of Prostaglandin G/H synthase 1 (Homo sapiens) (P23219 whole entry): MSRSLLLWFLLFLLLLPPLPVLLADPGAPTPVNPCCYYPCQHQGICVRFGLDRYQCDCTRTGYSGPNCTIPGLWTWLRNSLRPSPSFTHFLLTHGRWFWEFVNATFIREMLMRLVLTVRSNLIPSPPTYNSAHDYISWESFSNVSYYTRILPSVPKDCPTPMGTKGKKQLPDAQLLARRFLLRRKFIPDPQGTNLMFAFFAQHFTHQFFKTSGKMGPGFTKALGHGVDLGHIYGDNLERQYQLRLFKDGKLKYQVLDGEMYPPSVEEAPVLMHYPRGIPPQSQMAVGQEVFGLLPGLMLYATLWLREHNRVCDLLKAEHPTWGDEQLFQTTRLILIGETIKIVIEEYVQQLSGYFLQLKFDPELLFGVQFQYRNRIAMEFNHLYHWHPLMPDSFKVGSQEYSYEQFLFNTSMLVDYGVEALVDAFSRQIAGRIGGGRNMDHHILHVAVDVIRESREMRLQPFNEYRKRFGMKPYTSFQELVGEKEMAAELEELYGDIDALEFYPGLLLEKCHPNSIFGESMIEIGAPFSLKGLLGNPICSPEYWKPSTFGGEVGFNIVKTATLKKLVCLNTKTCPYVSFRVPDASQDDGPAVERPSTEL
smiles,measurement,setting,value
COC(=O)c1cccc(NC(=O)NC23CC4CC(CC(C4)C2)C3)c1,IC50,[1],14 nM
O=C(Nc1cccc(OC(=O)c2ccccc2)c1)NC12CC3CC(CC(C3)C1)C2,IC50,[1],5.1 nM
COc1ccccc1NC(=O)NC12CC3CC(CC(C3)C1)C2,IC50,[1],8540 nM
O=C(O)Cc1ccc(NC(=O)NC23CC4CC(CC(C4)C2)C3)cc1,IC50,[1],392 nM
O=C(Nc1ccccc1)NC12CC3CC(CC(C3)C1)C2,IC50,[1],17 nM
O=C(Nc1ccccc1O)NC12CC3CC(CC(C3)C1)C2,IC50,[1],139 nM
COc1cccc(NC(=O)NC23CC4CC(CC(C4)C2)C3)c1,IC50,[1],4.7 nM
O=C(O)CCCCCCCCCCCNC(=O)NC12CC3CC(CC(C3)C1)C2,Tmax,[2],0.5 h
same,Cmax,[3],18 nM
same,half-life,[4],2.9 h
same,AUC(0-t) at 24 h,[5],0.0522 µM·h
same,AUC(0-inf),[6],0.0524 µM·h
COC(=O)c1ccc(NC(=O)NC23CC4CC(CC(C4)C2)C3)cc1O,IC50,[1],2.8 nM
same,Tmax,[2],1 h
same,Stability,[7],93%
same,Stability,[8],89%
same,remaining at 7 h,[9],80%
same,logP,[10],> 4.1
same,Cmax,[3],45 nM
same,half-life,[4],7.9 h
same,AUC(0-t) at 24 h,[5],0.189 µM·h
same,AUC(0-inf),[6],0.209 µM·h
same,Activity,[11],inactive
same,Activity,[12],inactive
same,solubility,[13],200 µg/mL
O=C(O)CCCc1ccc(NC(=O)NC23CC4CC(CC(C4)C2)C3)cc1,IC50,[1],19.9 nM
CC(=O)Oc1cccc(NC(=O)NC23CC4CC(CC(C4)C2)C3)c1,IC50,[1],5.8 nM
CCOCCOCCOc1cccc(NC(=O)NC23CC4CC(CC(C4)C2)C3)c1,Stability,[8],56%
CN1CCN(C(=O)c2cccc(NC(=O)NC34CC5CC(CC(C5)C3)C4)c2)CC1,IC50,[1],35 nM
O=C(Nc1ccc(O)c(C(=O)O)c1)NC12CC3CC(CC(C3)C1)C2,IC50,[1],116 nM
COC(=O)CCCc1ccc(NC(=O)NC23CC4CC(CC(C4)C2)C3)cc1,IC50,[1],3.1 nM
O=C(Nc1ccc(C(=O)O)c(O)c1)NC12CC3CC(CC(C3)C1)C2,IC50,[1],71 nM
same,logP,[10]; read-out: logP,1.6
same,solubility,[13],199000 µg/mL
COc1ccc(NC(=O)NC23CC4CC(CC(C4)C2)C3)cc1,IC50,[1],14 nM
COC(=O)CCc1ccc(NC(=O)NC23CC4CC(CC(C4)C2)C3)cc1,IC50,[1],2.2 nM
O=C(Nc1ccc(O)cc1)NC12CC3CC(CC(C3)C1)C2,IC50,[1],24 nM
COC(=O)c1ccc(NC(=O)NC23CC4CC(CC(C4)C2)C3)cc1,IC50,[1],4.1 nM
same,Stability,[7],97%
same,Stability,[8],95%
same,half-life,[14],2 h
same,logP,[10],> 3.9
same,solubility,[13],400 µg/mL
O=C(Nc1cccc(C(=O)N2CCC(N3CCOCC3)CC2)c1)NC12CC3CC(CC(C3)C1)C2,IC50,[1],29 nM
CC(=O)Oc1ccc(NC(=O)NC23CC4CC(CC(C4)C2)C3)cc1,IC50,[1],3.9 nM
same,Stability,[7],< 0.1%
same,Stability,[8],< 0.1%
same,Stability,[15],Unstable
COC(=O)Cc1ccc(NC(=O)NC23CC4CC(CC(C4)C2)C3)cc1,IC50,[1],4 nM
O=C(Nc1cccc(O)c1)NC12CC3CC(CC(C3)C1)C2,IC50,[1],28 nM
O=C(Nc1ccc(OC(=O)c2ccccc2)cc1)NC12CC3CC(CC(C3)C1)C2,IC50,[1],11 nM
same,Stability,[7],32%
same,Stability,[8],31%
same,Stability,[15],Unstable
O=C(Nc1cccc(C(=O)N2CCOCC2)c1)NC12CC3CC(CC(C3)C1)C2,IC50,[1],25 nM
O=C(Nc1cccc(C(=O)O)c1)NC12CC3CC(CC(C3)C1)C2,IC50,[1],365 nM
COC(=O)c1cc(NC(=O)NC23CC4CC(CC(C4)C2)C3)ccc1O,IC50,[1],12 nM
same,Stability,[7],46%
same,Stability,[8],51%
O=C(Nc1ccc(C(=O)O)cc1)NC12CC3CC(CC(C3)C1)C2,IC50,[1],1410 nM
O=C(O)CCc1ccc(NC(=O)NC23CC4CC(CC(C4)C2)C3)cc1,IC50,[1],126 nM

# Source: ChEMBL document CHEMBL1153910, “Salicylate-urea-based soluble epoxide hydrolase inhibitors with high metabolic and chemical stabilities” (Bioorg Med Chem Lett, 2009)
